From ChEMBL document CHEMBL5724801, “EUbOPEN Chemogenomics Library - Multiplex” (2024)
“And” between values parts separate entries of the source, which are not always exact repeats. Equal values may be shown once.

System: Fibroblast
Assay: Multiplex assay against human fibroblast
Assay type: toxicity, cell-based
Summary of the method: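 Live cells were stained at seeding with Hoechst33342, BioTracker Green Microtubule Cytoskeleton Dye, MitoTracker Red and Annexin V Alexa Fluor 680, then imaged on a CQ1 microscope at 37°C and 5% CO2 after compound addition. CellPathfinder machine-learning gating split cells into Hoechst high-intensity objects or normal cells. Normal cells were split into healthy, pyknosed or fragmented nuclei, and pyknosed cells into mitotic or apoptotic. Tubulin, mitochondrial-mass and membrane-permeability phenotypes are per cents of healthy-nucleus cells.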

[1] = 12 h, 1 µM, compound concentration 1 uM
[2] = 12 h, 10 µM, compound concentration 10 uM
[3] = 24 h, 1 µM, compound concentration 1 uM
[4] = 24 h, 10 µM, compound concentration 10 uM
[5] = 48 h, 1 µM, compound concentration 1 uM
[6] = 48 h, 10 µM, compound concentration 10 uM

COc1cc(NC(=O)CCN2CCC(OC(=O)Nc3ccccc3-c3ccccc3)CC2)c(Cl)cc1CNC[C@H](O)c1ccc(O)c2[nH]c(=O)ccc12 [BATEFENTEROL]
Population Apoptotic (%) [1]: 53% and 37%
Population Fragmented Nuclei (%) [1]: 25%
Population Healthy Nuclei (%) [1]: 58% and 54%
Population Hoechst High Intensity Objects (%) [1]: 2% and 3%
Population Membrane Permeable-Phenotype (%) [1]: 0% and 3%
Population Mitochondria Different-Phenotype (%) [1]: 13% and 7%
Population Mitotic Cells (%) [1]: 46% and 62%
Population Normal (%) [1]: 97% and 96%
Population Pyknosed Nuclei (%) [1]: 15% and 20%
Population Tubulin-Different-Phenotype (%) [1]: 42% and 50%
Total Cell Count [1]: 181 and 124
Population Apoptotic (%) [2]: 46% and 41%
Population Fragmented Nuclei (%) [2]: 24% and 44%
Population Healthy Nuclei (%) [2]: 59% and 41%
Population Hoechst High Intensity Objects (%) [2]: 2%
Population Membrane Permeable-Phenotype (%) [2]: 0% and 1%
Population Mitochondria Different-Phenotype (%) [2]: 22% and 23%
Population Mitotic Cells (%) [2]: 53% and 58%
Population Normal (%) [2]: 97%
Population Pyknosed Nuclei (%) [2]: 16% and 13%
Population Tubulin-Different-Phenotype (%) [2]: 63% and 84%
Total Cell Count [2]: 199 and 128
Population Apoptotic (%) [3]: 55% and 50%
Population Fragmented Nuclei (%) [3]: 21% and 26%
Population Healthy Nuclei (%) [3]: 62% and 59%
Population Hoechst High Intensity Objects (%) [3]: 1% and 2%
Population Membrane Permeable-Phenotype (%) [3]: 0% and 3%
Population Mitochondria Different-Phenotype (%) [3]: 7% and 10%
Population Mitotic Cells (%) [3]: 44% and 50%
Population Normal (%) [3]: 98% and 97%
Population Pyknosed Nuclei (%) [3]: 15% and 14%
Population Tubulin-Different-Phenotype (%) [3]: 39% and 57%
Total Cell Count [3]: 174 and 131
Population Apoptotic (%) [4]: 51% and 81%
Population Fragmented Nuclei (%) [4]: 35% and 46%
Population Healthy Nuclei (%) [4]: 53% and 45%
Population Hoechst High Intensity Objects (%) [4]: 0% and 1%
Population Membrane Permeable-Phenotype (%) [4]: 0% and 1%
Population Mitochondria Different-Phenotype (%) [4]: 34% and 14%
Population Mitotic Cells (%) [4]: 48% and 18%
Population Normal (%) [4]: 99% and 98%
Population Pyknosed Nuclei (%) [4]: 11% and 8%
Population Tubulin-Different-Phenotype (%) [4]: 63% and 80%
Total Cell Count [4]: 247 and 136
Population Apoptotic (%) [5]: 62% and 66%
Population Fragmented Nuclei (%) [5]: 23% and 29%
Population Healthy Nuclei (%) [5]: 54% and 56%
Population Hoechst High Intensity Objects (%) [5]: 3%
Population Membrane Permeable-Phenotype (%) [5]: 0% and 4%
Population Mitochondria Different-Phenotype (%) [5]: 18% and 14%
Population Mitotic Cells (%) [5]: 37% and 33%
Population Normal (%) [5]: 96%
Population Pyknosed Nuclei (%) [5]: 22% and 14%
Population Tubulin-Different-Phenotype (%) [5]: 53% and 70%
Total Cell Count [5]: 185 and 130
Population Apoptotic (%) [6]: 74% and 88%
Population Fragmented Nuclei (%) [6]: 22% and 45%
Population Healthy Nuclei (%) [6]: 54% and 48%
Population Hoechst High Intensity Objects (%) [6]: 1% and 0%
Population Membrane Permeable-Phenotype (%) [6]: 0% and 1%
Population Mitochondria Different-Phenotype (%) [6]: 45% and 15%
Population Mitotic Cells (%) [6]: 25% and 11%
Population Normal (%) [6]: 98% and 99%
Population Tubulin-Different-Phenotype (%) [6]: 77% and 76%
Total Cell Count [6]: 213 and 144
